From ChEMBL document CHEMBL1667760, “Synthesis and biological evaluation of 3,5-diaryl isoxazoline/isoxazole linked 2,3-dihydroquinazolinone hybrids as anticancer agents” (2011)
Calls of active or inactive are those of the source. The calls are words filed in the database; no cut-off is given here.

Legend:
MCF7 [1] = experiment: Reduction of CDK1 expression in human MCF7 cells at 5 uM after 24 hrs by Western blotting; type: functional, cell-based
Summary of the method: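 MCF-7 cells, kept in DMEM with 10% fetal calf serum at 37 °C under 5% CO2, treated 24 h. Lysis in ice-cold RIPA with protease inhibitors; Bradford quantitation; 30 µg protein per lane on 12% SDS-PAGE, then PVDF. Primary antibodies (1:500) at 4 °C overnight; HRP secondary (1:2000); chemiluminescence detection; β-actin loading control.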

BT-549 = experiment: Cytotoxicity against human BT549 cells after 48 hrs by sulforhodamine B assay; type: functional; details: BT-549, 48 h
Summary of the method: (§1)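 Run by the NCI 60-cell-line screen. A one-dose pre-test was done first, followed by the main test over a 5-log dose range (10^-4 to 10^-8 M). Results are reported as log molar GI50 (50% net growth inhibition), TGI (total growth inhibition) and LC50 (50% net cell death), with mean-graph midpoints across all lines.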

NCI-H226 = experiment: Cytotoxicity against human NCI-H226 cells after 48 hrs by sulforhodamine B assay; type: functional; details: NCI-H226, 48 h; summary of the method: as §1
MCF7 [2] = experiment: Cytotoxicity against human MCF7 cells at 5 uM after 24 hrs by MTT assay
SF-539 = experiment: Cytotoxicity against human SF539 cells after 48 hrs by sulforhodamine B assay; type: functional; details: SF-539, 48 h; summary of the method: as §1
SNB-19 = experiment: Cytotoxicity against human SNB19 cells after 48 hrs by sulforhodamine B assay; type: functional; details: SNB-19, 48 h
Summary of the method: (§2)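 NCI 60-cell-line panel screen of human tumor lines: a one-dose pre-test, then the main test over a 5-log range (10^-4–10^-8 M). GI50, TGI and LC50 are reported as log molar concentrations for 50% net growth inhibition, total growth inhibition and 50% net cell death. Mean graph midpoints are also calculated.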

T47D = experiment: Cytotoxicity against human T47D cells after 48 hrs by sulforhodamine B assay; type: functional; summary of the method: as §2
CAKI-1 = experiment: Cytotoxicity against human Caki1 cells after 48 hrs by sulforhodamine B assay; type: functional; details: CAKI-1, 48 h; summary of the method: as §1
Malme-3M = experiment: Cytotoxicity against human MALME-3M cells after 48 hrs by sulforhodamine B assay; type: functional
Summary of the method: (§3)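 Run by the NCI 60 human tumour cell line screen. A one-dose pre-test across sixty lines came first. The main test then used a 5-log dose range (10^-4–10^-8 M). Values derived per cell line were GI50 (log molar concentration for 50% net growth inhibition), TGI (total growth inhibition) and LC50 (50% net cell death).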

M14 = experiment: Cytotoxicity against human M14 cells after 48 hrs by sulforhodamine B assay; type: functional; details: M14, 48 h; summary of the method: as §1
HL-60(TB) = experiment: Cytotoxicity against human HL-60(TB) cells after 48 hrs by sulforhodamine B assay; type: functional; details: HL-60, 48 h; summary of the method: as §3
SW-620 = experiment: Cytotoxicity against human SW620 cells after 48 hrs by sulforhodamine B assay; type: functional; details: SW-620, 48 h; summary of the method: as §2
MDA-MB-231 = experiment: Cytotoxicity against human MDA-MB-231 cells after 48 hrs by sulforhodamine B assay; type: functional; details: MDA-MB-231, 48 h; summary of the method: as §1
SK-OV-3 = experiment: Cytotoxicity against human SKOV3 cells after 48 hrs by sulforhodamine B assay; type: functional; details: SK-OV-3, 48 h; summary of the method: as §1
SK-MEL-2 = experiment: Cytotoxicity against human SK-MEL-2 cells after 48 hrs by sulforhodamine B assay; type: functional; details: SK-MEL-2, 48 h; summary of the method: as §1
A498 = experiment: Cytotoxicity against human A498 cells after 48 hrs by sulforhodamine B assay; type: functional; details: A498, 48 h; summary of the method: as §1
MCF7 [3] = experiment: Cell cycle arrest in human MCF7 cells assessed as accumulation at G1 phase at 5 uM after 24 hrs using propidium iodide staining by flow cytometry relative to control; type: functional
Summary of the method: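 MCF-7 cells were seeded at 5×10^5 per 60 mm dish and grown 24 h. They were then exposed to 5 uM compound for a further 24 h, with untreated control cells alongside. Cells were trypsinised, fixed in ice-cold 70% ethanol (4 °C, 30 min), treated with 1 mg/ml RNase A (37 °C, 30 min) and stained with propidium iodide/citrate/Triton solution. DNA content was read by flow cytometry on 20,000 events.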

KM12 = experiment: Cytotoxicity against human KM12 cells after 48 hrs by sulforhodamine B assay; type: functional; details: KM12, 48 h; summary of the method: as §1
HOP-62 = experiment: Cytotoxicity against human HOP62 cells after 48 hrs by sulforhodamine B assay; type: functional; details: HOP-62, 48 h; summary of the method: as §1
NCI-H460 = experiment: Cytotoxicity against human NCI-H460 cells after 48 hrs by sulforhodamine B assay; type: functional; details: NCI-H460, 48 h; summary of the method: as §1
[4] = Cytotoxicity against human […] cells after 48 hrs by sulforhodamine B assay; type: functional; summary of the method: as §1
SN12C = experiment: Cytotoxicity against human SN12C cells after 48 hrs by sulforhodamine B assay; type: functional; summary of the method: as §2
SK-MEL-5 = experiment: Cytotoxicity against human SK-MEL-5 cells after 48 hrs by sulforhodamine B assay; type: functional; details: SK-MEL-5, 48 h; summary of the method: as §1
NCI-H522 = experiment: Cytotoxicity against human NCI-H522 cells after 48 hrs by sulforhodamine B assay; type: functional; details: NCI-H522, 48 h; summary of the method: as §1
EKVX = experiment: Cytotoxicity against human EKVX cells after 48 hrs by sulforhodamine B assay; type: functional; summary of the method: as §3
UO-31 = experiment: Cytotoxicity against human UO31 cells after 48 hrs by sulforhodamine B assay; type: functional; details: UO-31, 48 h; summary of the method: as §2
NCI-H322M = experiment: Cytotoxicity against human NCI-H322M cells after 48 hrs by sulforhodamine B assay; type: functional; summary of the method: as §1
[5] = read-out: pLC50 (the source's name) (converted)

COc1cc(C2NC(=O)c3ccccc3N2)ccc1OCCCCCOc1c(OC)cc(C2=NOC(c3cc(OC)c(OC)c(OC)c3)C2)cc1OC (configuration not stated)
Activity (MCF7 [1]): Active
CC50 (BT-549; [5]): > 100 µM
TGI (BT-549; read-out: pTGI): > 100 µM
GI50 (NCI-H226): 3.39 µM
CC50 (NCI-H226; [5]): > 100 µM
TGI (NCI-H226; read-out: pTGI): > 100 µM
Activity (MCF7 [2]): Active
GI50 (SF-539): 17.8 µM
CC50 (SF-539; [5]): > 100 µM
TGI (SF-539; read-out: pTGI (converted)): 89.1 µM
GI50 (SNB-19): 16.6 µM
CC50 (SNB-19; [5]): > 100 µM
TGI (SNB-19; read-out: pTGI): > 100 µM
GI50 (T47D): 191 nM
CC50 (T47D; [5]): > 100 µM
TGI (T47D; read-out: pTGI): > 100 µM
GI50 (CAKI-1): > 100 µM
CC50 (CAKI-1; [5]): > 100 µM
TGI (CAKI-1; read-out: pTGI): > 100 µM
CC50 (Malme-3M; [5]): > 100 µM
TGI (Malme-3M; read-out: pTGI): > 100 µM
GI50 (M14): 20.9 µM
CC50 (M14; [5]): > 100 µM
TGI (M14; read-out: pTGI): > 100 µM
GI50 (HL-60(TB)): 11.2 µM
CC50 (HL-60(TB); [5]): > 100 µM
TGI (HL-60(TB); read-out: pTGI): > 100 µM
GI50 (SW-620): 10.2 µM
CC50 (SW-620; [5]): > 100 µM
TGI (SW-620; read-out: pTGI): > 100 µM
GI50 (MDA-MB-231): 14.8 µM
CC50 (MDA-MB-231; [5]): > 100 µM
TGI (MDA-MB-231; read-out: pTGI): > 100 µM
GI50 (SK-OV-3): 25.1 µM
CC50 (SK-OV-3; [5]): > 100 µM
TGI (SK-OV-3; read-out: pTGI): > 100 µM
GI50 (SK-MEL-2): 35.5 µM
CC50 (SK-MEL-2; [5]): > 100 µM
TGI (SK-MEL-2; read-out: pTGI): > 100 µM
GI50 (A498): 19.5 µM
CC50 (A498; [5]): > 100 µM
TGI (A498; read-out: pTGI): > 100 µM
Activity (MCF7 [3]): 32.15%
GI50 (KM12): 5.5 µM
CC50 (KM12; [5]): > 100 µM
TGI (KM12; read-out: pTGI): > 100 µM
GI50 (HOP-62): 19.1 µM
CC50 (HOP-62; [5]): > 100 µM
TGI (HOP-62; read-out: pTGI (converted)): 81.3 µM
GI50 (NCI-H460): 13.5 µM
CC50 (NCI-H460; [5]): > 100 µM
TGI (NCI-H460; read-out: pTGI (converted)): 60.3 µM
GI50 [4]: 85.1 nM
CC50 [4, 5]: > 100 µM
TGI ([4]; read-out: pTGI (converted)): 2290 nM
GI50 (SN12C): 25.1 µM
CC50 (SN12C; [5]): > 100 µM
TGI (SN12C; read-out: pTGI): > 100 µM
GI50 (SK-MEL-5): 112 nM
CC50 (SK-MEL-5; [5]): 933 nM
TGI (SK-MEL-5; read-out: pTGI (converted)): 324 nM
GI50 (NCI-H522): 10.7 µM
CC50 (NCI-H522; [5]): 93.3 µM
TGI (NCI-H522; read-out: pTGI (converted)): 31.6 µM
CC50 (EKVX; [5]): > 100 µM
TGI (EKVX; read-out: pTGI): > 100 µM
GI50 (UO-31): 10.7 µM
CC50 (UO-31; [5]): > 100 µM
TGI (UO-31; read-out: pTGI): > 100 µM
GI50 (NCI-H322M): > 100 µM
CC50 (NCI-H322M; [5]): > 100 µM
TGI (NCI-H322M; read-out: pTGI): > 100 µM
